Five compounds from article PMC7112766 (Science Advances, 2020) can be followed below.

In experiment [1] the test system is splenocytes. In kind it is cell-based, mouse. The note with it: for IL-17A or IFNγ responses by ELISpot: 24 hours, 37°C.
In another experiment the target is T1, I-A^b (Mus musculus, UniProt P14434+P14483).
T1 sequence (P14434 24-256): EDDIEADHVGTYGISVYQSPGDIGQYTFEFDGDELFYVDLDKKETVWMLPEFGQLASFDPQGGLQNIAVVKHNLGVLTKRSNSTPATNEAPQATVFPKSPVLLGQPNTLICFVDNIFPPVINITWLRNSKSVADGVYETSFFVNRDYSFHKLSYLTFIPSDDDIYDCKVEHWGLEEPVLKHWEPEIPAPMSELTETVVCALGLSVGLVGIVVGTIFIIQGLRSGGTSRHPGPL
T1 sequence (P14483 28-265): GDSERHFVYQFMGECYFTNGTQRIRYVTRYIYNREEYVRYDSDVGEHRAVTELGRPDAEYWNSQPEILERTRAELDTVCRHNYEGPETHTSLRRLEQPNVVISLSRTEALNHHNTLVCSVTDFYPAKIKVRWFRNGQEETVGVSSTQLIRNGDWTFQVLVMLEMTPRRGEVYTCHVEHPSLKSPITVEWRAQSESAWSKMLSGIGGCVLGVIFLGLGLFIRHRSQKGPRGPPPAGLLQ
As to the kind of experiment: MHC binding assay, inhibition of radiolabeled peptide binding, I-A^b. Summed up:
(§1)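 Class II MHC affinity-purified from mouse B cell lymphoma LB27.4. Complexes captured on Y3JP antibody-coated plates; bound cpm counted by microscintillation. Six peptide concentrations over a 100,000-fold range, ≥3 independent experiments. IC50 is the concentration giving 50% probe inhibition; unlabeled probe is the positive control.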

A further experiment concerns the target T2, I-A^d (Mus musculus, UniProt P01921+P04228).
T2 sequence (P04228 24-256): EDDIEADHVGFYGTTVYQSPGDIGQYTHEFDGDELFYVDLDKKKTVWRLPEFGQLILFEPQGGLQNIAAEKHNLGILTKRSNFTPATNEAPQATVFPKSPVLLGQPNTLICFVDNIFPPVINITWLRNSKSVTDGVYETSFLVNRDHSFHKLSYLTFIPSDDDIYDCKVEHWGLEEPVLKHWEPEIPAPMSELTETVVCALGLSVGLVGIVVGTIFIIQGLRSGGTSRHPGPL
T2 sequence (P01921 28-265): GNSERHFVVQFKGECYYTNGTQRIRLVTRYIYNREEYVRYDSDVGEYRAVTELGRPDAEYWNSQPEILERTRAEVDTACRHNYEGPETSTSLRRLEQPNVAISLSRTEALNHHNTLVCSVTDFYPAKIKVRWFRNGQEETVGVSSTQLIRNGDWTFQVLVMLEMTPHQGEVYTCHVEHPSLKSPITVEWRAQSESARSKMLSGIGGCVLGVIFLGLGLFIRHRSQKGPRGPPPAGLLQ
The experiment in a line: MHC binding assay, inhibition of radiolabeled peptide binding, I-A^d. Summed up:
as §1

In a further experiment the target is T3, I-E^d (Mus musculus, UniProt P01904+P01915).
T3 sequence (P01904 26-255): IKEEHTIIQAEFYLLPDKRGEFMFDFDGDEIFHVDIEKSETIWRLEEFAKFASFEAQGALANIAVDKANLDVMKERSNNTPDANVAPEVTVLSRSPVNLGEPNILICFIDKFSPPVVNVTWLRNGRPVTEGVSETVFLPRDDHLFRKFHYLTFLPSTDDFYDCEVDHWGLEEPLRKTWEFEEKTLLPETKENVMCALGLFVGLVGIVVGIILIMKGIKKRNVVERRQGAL
T3 sequence (P01915 27-264 limits assumed): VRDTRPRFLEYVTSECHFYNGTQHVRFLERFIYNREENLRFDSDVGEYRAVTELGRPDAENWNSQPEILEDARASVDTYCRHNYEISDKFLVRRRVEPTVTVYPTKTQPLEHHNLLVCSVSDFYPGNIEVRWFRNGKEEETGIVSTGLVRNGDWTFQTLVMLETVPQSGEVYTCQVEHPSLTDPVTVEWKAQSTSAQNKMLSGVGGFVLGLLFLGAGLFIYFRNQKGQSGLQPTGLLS
As to the kind of experiment: MHC binding assay, inhibition of radiolabeled peptide binding, I-E^d.

The test system of experiment [2] is splenocytes. The note with it: mouse, in vivo.
A further experiment has as its system S. aureus. Also on record: species or system S. aureus strain 923, a USA300 isolate; mice. The note with it: mouse, in vivo.
For experiment [3], the system named is tetramer^+ CD44^hi CD4^+ T cells. The note with it: mouse, in vivo.
Another experiment deals with TFH cells. The note with it: mouse, in vivo.

“Also recorded” adds a separate entry of the source.

With “LukS-PV: leukocidin S-PV, purified from E. coli, GST removed; sae-regulated antigen”, in the experiment with splenocytes [1], the “IFNγ response by ELISpot” value is “weaker IFNγ; also recorded: moderate IFNg responses”; the “IL-17A and IFNγ responses, mice expressing H-2^d compared with H-2^b” value is “significantly stronger IL-17A and IFNγ responses”; the “IL-17A response by ELISpot” value is recorded as “strongest IL-17A responses; also recorded: strong IL-17A responses”; the “IL-17A or IFNγ responses by ELISpot” value is reported as “minimal IL-17A or IFNγ responses; also recorded: no detectable responses”.
Consider `CC[C@H](C)[C@H](NC(=O)[C@H](CCC(=O)O)NC(=O)[C@H](Cc1c[nH]cn1)NC(=O)[C@@H](NC(=O)[C@H](CCCCN)NC(=O)[C@H](Cc1c[nH]c2ccccc12)NC(=O)[C@H](CC(N)=O)NC(=O)[C@@H](NC(=O)[C@H](CCC(=O)O)NC(=O)[C@@H](N)Cc1ccc(O)cc1)C(C)C)[C@@H](C)O)C(=O)N[C@@H](CCCCN)C(=O)N[C@H](C(=O)N[C@@H](CCCCN)C(=O)NCC(=O)N[C@@H](Cc1c[nH]cn1)C(=O)N[C@@H](CC(N)=O)C(=O)O)C(C)C` [LkT/C], for which the IC50 at I-A^b worked out at 17.3 µM; at I-A^d, 3.21 µM; on I-E^d, 0.0022 µM.
At I-A^b, `CC(C)[C@H](NC(=O)CNC(=O)[C@H](Cc1c[nH]c2ccccc12)NC(=O)[C@@H](N)CCCCN)C(=O)N[C@@H](CCCCN)C(=O)N[C@@H](C)C(=O)N[C@@H](CC(N)=O)C(=O)N[C@@H](CCC(=O)O)C(=O)N[C@@H](Cc1ccccc1)C(=O)N[C@H](C(=O)N[C@H](C(=O)N1CCC[C@H]1C(=O)N[C@@H](CC(=O)O)C(=O)NCC(=O)N[C@@H](CCCCN)C(=O)N[C@@H](CCCCN)C(=O)O)[C@@H](C)O)C(C)C` [LukE185–200] returned a 50% inhibitory concentration (IC50) of 4.05 µM. That is a single-digit micromolar value.
Consider `CC[C@H](C)[C@H](N)C(=O)NCC(=O)NCC(=O)N[C@@H](CC(N)=O)C(=O)NCC(=O)N[C@@H](CO)C(=O)N[C@@H](Cc1ccccc1)C(=O)N[C@@H](CC(N)=O)C(=O)N[C@@H](Cc1ccc(O)cc1)C(=O)N[C@@H](CO)C(=O)N[C@@H](CCCCN)C(=O)N[C@H](C(=O)N[C@H](C(=O)N[C@@H](CO)C(=O)N[C@@H](Cc1ccc(O)cc1)C(=O)N[C@H](C(=O)O)[C@@H](C)O)[C@@H](C)CC)[C@@H](C)O` [LukE153–168], for which the IC50 at I-A^b worked out at 0.586 µM.
Turning to “LukE: leukotoxin E, His-tagged, purified from E. coli; antigen and vaccine”, in the experiment on splenocytes [1], the “IFNγ response by ELISpot” value is recorded as “weaker IFNγ; also recorded: moderate IFNg responses”; the “IL-17A and IFNγ responses, mice expressing H-2^d compared with H-2^b” value is “significantly stronger IL-17A and IFNγ responses”; the “IL-17A response by ELISpot” value is given as “strongest IL-17A responses; also recorded: strong IL-17A responses”; the “IL-17A or IFNγ responses by ELISpot” value is “minimal IL-17A or IFNγ responses; also recorded: no detectable responses”. In the experiment with splenocytes [2], the “IL-17A and IFNγ responses, vaccination compared with SSTI” value was “stronger IL-17A and IFNγ responses”; the “LukE-specific IL-17A response after vaccination” value was “no differences in LukE-specific IL-17A responses”. Besides, the “reduction of lesion size compared with control mice” value in the experiment with S. aureus was “approximately 40%”. In addition, the “protection against dermonecrosis (lesion size) after vaccination” value with S. aureus (sc) is “moderately strong protection against dermonecrosis; also recorded: weaker protection”. For the same compound, the “LukE-specific tetramer^+ CD44^hi CD4^+ T cells after vaccination” value in experiment [3] is reported as “high frequencies; also recorded: strong LukE-specific T cell responses”. Also, in the experiment with TFH cells, the “LukE-specific TFH cells after vaccination” value is listed as “expanded a population of LukE-specific TFH cells; also recorded: expansion of LukE-specific TFH cells”.
